In ChEMBL document CHEMBL3046621, “Fungicidal sesquiterpene dialdehyde cinnamates from Pseudowintera axillaris” (2006):

Assays:
Assay type in all cases: functional
Parastagonospora nodorum [1] = assay: Antifungal activity against Phaeosphaeria nodorum assessed as inhibition of glume blotch disease on wheat cultivar Yuma plants at 100 ppm measured 24 hr post fungal inoculation relative to untreated control
How it was run: (§1)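 Whole-plant protectant test: pure compounds in acetone, serially diluted in acetone to 6.25, 25 or 100 ppm and applied to plants.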

[2] = system: Puccinia graminis f. tritici; assay: Antifungal activity against Puccinia graminis f. tritici assessed as inhibition of wheat stem rust disease on wheat cultivar Yuma at 100 ppm measured 24 hr post fungal inoculation relative to untreated control; how it was run: as §1
Plasmopara viticola [3] = assay: Antifungal activity against Plasmopara viticola assessed as inhibition of grape downy mildew disease on vines cultivar Carignane plants at 100 ppm measured 24 hr post fungal inoculation relative to untreated control; how it was run: as §1
Phytophthora infestans [4] = assay: Antifungal activity against Phytophthora infestans assessed as inhibition of late tomato blight disease on tomato cultivar Rutgers plants at 100 ppm measured 24 hr post fungal inoculation relative to untreated control; how it was run: as §1
Zymoseptoria tritici [5] = assay: Antifungal activity against Zymoseptoria tritici assessed as inhibition of wheat leaf spot disease on wheat cultivar Yuma at 100 ppm measured 24 hr post fungal inoculation relative to untreated control; how it was run: as §1
Phytophthora infestans [6] = assay: Antifungal activity against Phytophthora infestans assessed as inhibition of late tomato blight disease on tomato cultivar Rutgers plants at 6.25 ppm measured 24 hr post fungal inoculation relative to untreated control; how it was run: as §1
Plasmopara viticola [7] = assay: Antifungal activity against Plasmopara viticola assessed as inhibition of grape downy mildew disease on vines cultivar Carignane plants at 25 ppm measured 24 hr post fungal inoculation relative to untreated control; how it was run: as §1
[8] = system: Puccinia graminis f. tritici; assay: Antifungal activity against Puccinia graminis f. tritici assessed as inhibition of wheat stem rust disease on wheat cultivar Yuma at 25 ppm measured 24 hr post fungal inoculation relative to untreated control; how it was run: as §1
Zymoseptoria tritici [9] = assay: Antifungal activity against Zymoseptoria tritici assessed as inhibition of wheat leaf spot disease on wheat cultivar Yuma at 6.25 ppm measured 24 hr post fungal inoculation relative to untreated control; how it was run: as §1
Phytophthora infestans [10] = assay: Antifungal activity against Phytophthora infestans assessed as inhibition of late tomato blight disease on tomato cultivar Rutgers plants at 25 ppm measured 24 hr post fungal inoculation relative to untreated control; how it was run: as §1
Plasmopara viticola [11] = assay: Antifungal activity against Plasmopara viticola assessed as inhibition of grape downy mildew disease on vines cultivar Carignane plants at 6.25 ppm measured 24 hr post fungal inoculation relative to untreated control; how it was run: as §1
[12] = system: Puccinia graminis f. tritici; assay: Antifungal activity against Puccinia graminis f. tritici assessed as inhibition of wheat stem rust disease on wheat cultivar Yuma at 6.25 ppm measured 24 hr post fungal inoculation relative to untreated control; how it was run: as §1
Parastagonospora nodorum [13] = assay: Antifungal activity against Phaeosphaeria nodorum assessed as inhibition of glume blotch disease on wheat cultivar Yuma plants at 6.25 ppm measured 24 hr post fungal inoculation relative to untreated control; how it was run: as §1
Parastagonospora nodorum [14] = assay: Antifungal activity against Phaeosphaeria nodorum assessed as inhibition of glume blotch disease on wheat cultivar Yuma plants at 25 ppm measured 24 hr post fungal inoculation relative to untreated control; how it was run: as §1
Zymoseptoria tritici [15] = assay: Antifungal activity against Zymoseptoria tritici assessed as inhibition of wheat leaf spot disease on wheat cultivar Yuma at 25 ppm measured 24 hr post fungal inoculation relative to untreated control; how it was run: as §1
Phytophthora infestans [16] = assay: Antifungal activity against Phytophthora infestans assessed as inhibition of late tomato blight disease on tomato cultivar Rutgers plants at 25 ppm measured 96 hr post fungal inoculation relative to untreated control; how it was run: as §1
Parastagonospora nodorum [17] = assay: Antifungal activity against Phaeosphaeria nodorum assessed as inhibition of glume blotch disease on wheat cultivar Yuma plants at 100 ppm measured 96 hr post fungal inoculation relative to untreated control; how it was run: as §1
Phytophthora infestans [18] = assay: Antifungal activity against Phytophthora infestans assessed as inhibition of late tomato blight disease on tomato cultivar Rutgers plants at 100 ppm measured 96 hr post fungal inoculation relative to untreated control; how it was run: as §1
Parastagonospora nodorum [19] = assay: Antifungal activity against Phaeosphaeria nodorum assessed as inhibition of glume blotch disease on wheat cultivar Yuma plants at 25 ppm measured 96 hr post fungal inoculation relative to untreated control; how it was run: as §1
Plasmopara viticola [20] = assay: Antifungal activity against Plasmopara viticola assessed as inhibition of grape downy mildew disease on vines cultivar Carignane plants at 100 ppm measured 96 hr post fungal inoculation relative to untreated control; how it was run: as §1
Plasmopara viticola [21] = assay: Antifungal activity against Plasmopara viticola assessed as inhibition of grape downy mildew disease on vines cultivar Carignane plants at 25 ppm measured 96 hr post fungal inoculation relative to untreated control; how it was run: as §1
[22] = system: Puccinia graminis f. tritici; assay: Antifungal activity against Puccinia graminis f. tritici assessed as inhibition of wheat stem rust disease on wheat cultivar Yuma at 100 ppm measured 96 hr post fungal inoculation relative to untreated control; how it was run: as §1
[23] = system: Puccinia graminis f. tritici; assay: Antifungal activity against Puccinia graminis f. tritici assessed as inhibition of wheat stem rust disease on wheat cultivar Yuma at 25 ppm measured 96 hr post fungal inoculation relative to untreated control; how it was run: as §1
[24] = system: Puccinia graminis f. tritici; assay: Antifungal activity against Puccinia graminis f. tritici assessed as inhibition of wheat stem rust disease on wheat cultivar Yuma at 6.25 ppm measured 96 hr post fungal inoculation relative to untreated control; how it was run: as §1
Plasmopara viticola [25] = assay: Antifungal activity against Plasmopara viticola assessed as inhibition of grape downy mildew disease on vines cultivar Carignane plants at 6.25 ppm measured 96 hr post fungal inoculation relative to untreated control; how it was run: as §1
Phytophthora infestans [26] = assay: Antifungal activity against Phytophthora infestans assessed as inhibition of late tomato blight disease on tomato cultivar Rutgers plants at 6.25 ppm measured 96 hr post fungal inoculation relative to untreated control; how it was run: as §1

Compound | inhibition at 100 ppm (Parastagonospora nodorum [1]) | inhibition at 100 ppm [2] | inhibition at 100 ppm (Plasmopara viticola [3]) | inhibition at 100 ppm (Phytophthora infestans [4]) | inhibition at 100 ppm (Zymoseptoria tritici [5]) | inhibition at 6.25 ppm (Phytophthora infestans [6]) | inhibition at 25 ppm (Plasmopara viticola [7]) | inhibition at 25 ppm [8] | inhibition at 6.25 ppm (Zymoseptoria tritici [9]) | inhibition at 25 ppm (Phytophthora infestans [10]) | inhibition at 6.25 ppm (Plasmopara viticola [11]) | inhibition at 6.25 ppm [12] | inhibition at 6.25 ppm (Parastagonospora nodorum [13]) | inhibition at 25 ppm (Parastagonospora nodorum [14]) | inhibition at 25 ppm (Zymoseptoria tritici [15]) | other results
C=C1[C@@H]2C(=O)C=C3[C@@H](OC)O[C@@H](OC)[C@@H]3[C@@]2(C)[C@H](OC(=O)/C=C/c2ccccc2)C[C@@H]1C | 0% | 0% | 0% | 0% | 0% |  |  |  |  |  |  |  |  |  |  | 
C=C1[C@@H](C)C[C@@H](O)[C@]2(C)[C@@H](C=O)C(C=O)=CC[C@@H]12 | 60% | 0% | 24% | 28% | 0% | 19% | 4% | 0% | 0% | 36% | 7% | 0% | 0% | 0% | 0% | 
C=C1[C@@H]2[C@@H](O)C=C3[C@@H](OC)O[C@@H](OC)[C@@H]3[C@@]2(C)[C@H](O)C[C@@H]1C | 0% | 0% | 0% | 0% | 11% |  |  |  |  |  |  |  |  |  |  | 
C=C1[C@@H](C)C[C@@H](OC(=O)/C=C/c2ccccc2)[C@@]2(C)[C@H]1CC=C(CO)[C@@H]2CO | 0% | 0% | 70% | 58% | 0% | -6% | 22% | 0% | 0% | 8% | 4% | 0% | 0% | 0% | 0% | 
C=C1[C@@H]2[C@@H](OC)C=C3[C@@H](OC)O[C@@H](OC)[C@@H]3[C@@]2(C)[C@H](O)C[C@@H]1C | 0% | 0% | 0% | 0% | 0% |  |  |  |  |  |  |  |  |  |  | 
C=C1[C@@H](C)C[C@@H](OC)[C@]2(C)[C@@H](C=O)C(C=O)=CC[C@@H]12 | 20% | 21% | 70% | 98% | 0% | 3% | 33% | 0% | 0% | 67% | 9% | 0% | 20% | 20% | 0% | 
C=C1[C@@H](C)C[C@@H](OC(=O)/C=C/c2ccccc2)[C@]2(C)[C@@H](C=O)C(C=O)=CC[C@@H]12 [Paxidal] | 17% | 0% | 51% | 69% | 7% |  | 23% | 0% |  | 57% |  |  |  | 0% | 0% | inhibition at 25 ppm (Phytophthora infestans [16]): 18%; inhibition at 100 ppm (Parastagonospora nodorum [17]): 18%; inhibition at 100 ppm (Phytophthora infestans [18]): 9%; inhibition at 25 ppm (Parastagonospora nodorum [19]): 0%; inhibition at 100 ppm (Plasmopara viticola [20]): 0%; inhibition at 25 ppm (Plasmopara viticola [21]): 0%
C=C1[C@@H]2[C@H](O)C=C(C=O)[C@H](C=O)[C@@]2(C)[C@H](OC(=O)/C=C/c2ccccc2)C[C@@H]1C | 73% | 77% | 76% | 100% | 0% | 72% | 28% | 8% | 0% | 82% | 0% | 0% | 0% | 0% | 0% | inhibition at 25 ppm (Phytophthora infestans [16]): 7%; inhibition at 100 ppm [22]: 61%; inhibition at 25 ppm [23]: 4%; inhibition at 6.25 ppm [24]: 0%; inhibition at 100 ppm (Phytophthora infestans [18]): 3%; inhibition at 100 ppm (Plasmopara viticola [20]): 86%; inhibition at 6.25 ppm (Plasmopara viticola [25]): 0%; inhibition at 25 ppm (Plasmopara viticola [21]): 0%; inhibition at 6.25 ppm (Phytophthora infestans [26]): 0%
C=C1[C@@H]2[C@@H](O)C=C3[C@@H](OC)O[C@@H](OC)[C@@H]3[C@@]2(C)[C@H](OC(=O)CCc2ccccc2)C[C@@H]1C | 0% | 9% | 0% | 0% | 90% | 0% | 0% | 9% | 0% | 0% | 0% | 42% | 0% | 0% | 17% | 
C=C1[C@@H]2[C@@H](O)C=C3[C@@H](OC)O[C@@H](OC)[C@@H]3[C@@]2(C)[C@H](OC(=O)/C=C/c2ccccc2)C[C@@H]1C | 0% | 7% | 0% | 0% | 78% | 0% | 0% | 4% | 43% | 0% | 0% | 0% | 0% | 0% | 33% | 
C=C1[C@@H]2[C@@H](O)C=C(C=O)[C@H](C=O)[C@@]2(C)[C@H](OC(=O)/C=C/c2ccccc2)C[C@@H]1C | 96% | 85% | 89% | 100% | 0% | 74% | 19% | 15% | 0% | 91% | 2% | 4% | 33% | 73% | 0% | 
C=C1[C@@H](C)C[C@@H](OC(=O)/C=C/c2ccccc2)[C@]2(C)[C@@H]3C(=CC[C@@H]12)[C@@H](OC)O[C@H]3OC | 20% | 71% | 74% | 99% | 0% | 47% | 61% | 4% | 0% | 78% | 7% | 4% | 0% | 0% | 0% | inhibition at 25 ppm (Phytophthora infestans [16]): 6%; inhibition at 100 ppm [22]: 19%; inhibition at 25 ppm [23]: 0%; inhibition at 6.25 ppm [24]: 0%; inhibition at 100 ppm (Phytophthora infestans [18]): 14%; inhibition at 100 ppm (Plasmopara viticola [20]): 57%; inhibition at 6.25 ppm (Plasmopara viticola [25]): 0%; inhibition at 25 ppm (Plasmopara viticola [21]): 23%; inhibition at 6.25 ppm (Phytophthora infestans [26]): 0%
